Measurements reported in ChEMBL document CHEMBL4052817 (J Med Chem, 2017).
Blank lines part the entries; values can stand above or below the compound they belong to.

Experiments:
[1] = molecular target: Indoleamine 2,3-dioxygenase 1 (Mus musculus, UniProt P28776); test: Inhibition of mouse IDO-1 using tryptophan as substrate after 22 mins by LC-MS/MS method
[2] = Inhibition of dog IDO-1 using tryptophan as substrate after 22 mins by LC-MS/MS method
[3] = Chemical stability in phosphate buffer saline at pH 7.4 assessed as parent compound remaining after 48 hrs; type: physicochemical; conditions: phosphate buffered saline, read-out: Stability
Summary of the method: (§1)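 (R)-enantiomer incubated for 48 h in phosphate-buffered saline (pH 7.4) or in mouse, rat, dog or acidified dog plasma. The (R)-enantiomer remaining and (S)-enantiomer formed were quantified (%) by chiral LC/MS-MS.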

[4] = Metabolic stability in mouse plasma assessed as parent compound remaining after 48 hrs; type: ADME, cell-free; conditions: read-out: Stability
Summary of the method: (§2)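 Active enantiomer incubated 48 h in mouse, dog or rat plasma, or in dog plasma that had been acidified; remaining enantiomer and formed antipode measured by chiral LC/MS-MS.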

[5] = Metabolic stability in dog plasma assessed as parent compound remaining after 48 hrs; type: ADME, cell-free, Canis lupus familiaris; conditions: read-out: Stability; summary of the method: as §2
[6] = Metabolic stability in rat plasma assessed as parent compound remaining after 48 hrs; type: ADME, cell-free; conditions: read-out: Stability; summary of the method: as §2
[7] = Metabolic stability in dog acidified plasma assessed as parent compound remaining after 48 hrs; type: ADME, cell-free, Canis lupus familiaris; conditions: read-out: Stability; summary of the method: as §2
[8] = Fraction unbound in human plasma after 48 hrs; type: ADME, cell-free
[9] = AUC (infinity) in rat at 1 mg/kg, iv; type: ADME, organism-based; set-up: dose 1 mg/kg, time infinity, route intravenous; conditions: in vivo
[10] = AUC (infinity) in dog at 1 mg/kg, iv; type: ADME, organism-based, Canis lupus familiaris; set-up: dose 1 mg/kg, route intravenous, time infinity; conditions: in vivo
[11] = AUC (infinity) in cynomolgus monkey at 1 mg/kg, iv; type: ADME, organism-based, Macaca fascicularis; set-up: dose 1 mg/kg, route intravenous, time infinity; conditions: in vivo
[12] = tested on: Rattus norvegicus; test: AUC (infinity) in rat assessed as (S)-3-(5-fluoro-1H-indol-3-yl)pyrrolidine-2,5-dione at 1 mg/kg, iv; type: ADME, organism-based; set-up: dose 1 mg/kg, time infinity, route intravenous; conditions: in vivo
Summary of the method: (§3)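 Pure active (R)-enantiomer given IV at 1 mg/kg to rat, dog and monkey. Exposure (AUCinf) of the (R)- and (S)-enantiomers measured; their AUC ratio reported as an index of in vivo interconversion.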

[13] = tested on: Canis familiaris; test: AUC (infinity) in dog assessed as (S)-3-(5-fluoro-1H-indol-3-yl)pyrrolidine-2,5-dione at 1 mg/kg, iv; type: ADME, organism-based, Canis lupus familiaris; set-up: dose 1 mg/kg, route intravenous, time infinity; conditions: in vivo; summary of the method: as §3
[14] = tested on: Cynomolgus monkey; test: AUC (infinity) in cynomolgus monkey assessed as (S)-3-(5-fluoro-1H-indol-3-yl)pyrrolidine-2,5-dione at 1 mg/kg, iv; type: ADME, organism-based, Macaca fascicularis; set-up: dose 1 mg/kg, route intravenous, time infinity; conditions: in vivo; summary of the method: as §3
[15] = tested on: Cynomolgus monkey; test: Drug metabolism in cynomolgus monkey assessed as (S)-3-(5-fluoro-1H-indol-3-yl)pyrrolidine-2,5-dione formation at 10 mg/kg, po; type: ADME, organism-based, Macaca fascicularis; conditions: in vivo
Summary of the method: (§4)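 (R)-enantiomer or racemate dosed orally at 10 mg/kg to monkeys. Total plasma concentrations of each enantiomer were followed over time.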

[16] = Drug metabolism in human hepatocytes in presence of CYP inhibitor ABT; type: ADME, cell-based, Hepatocyte; conditions: with ABT (CYP inhibitor), read-out: Drug metabolism
[17] = Drug metabolism in human hepatocytes in absence of CYP inhibitor ABT; type: ADME, cell-based, Hepatocyte; conditions: read-out: Drug metabolism
[18] = molecular target: Indoleamine 2,3-dioxygenase 1 (Homo sapiens, UniProt P14902); test: Inhibition of human recombinant IDO-1 using L-Trp as substrate after 15 mins by PDMAB-based assay
Sequence of Indoleamine 2,3-dioxygenase 1 (Homo sapiens, UniProt P14902) (P14902 whole entry): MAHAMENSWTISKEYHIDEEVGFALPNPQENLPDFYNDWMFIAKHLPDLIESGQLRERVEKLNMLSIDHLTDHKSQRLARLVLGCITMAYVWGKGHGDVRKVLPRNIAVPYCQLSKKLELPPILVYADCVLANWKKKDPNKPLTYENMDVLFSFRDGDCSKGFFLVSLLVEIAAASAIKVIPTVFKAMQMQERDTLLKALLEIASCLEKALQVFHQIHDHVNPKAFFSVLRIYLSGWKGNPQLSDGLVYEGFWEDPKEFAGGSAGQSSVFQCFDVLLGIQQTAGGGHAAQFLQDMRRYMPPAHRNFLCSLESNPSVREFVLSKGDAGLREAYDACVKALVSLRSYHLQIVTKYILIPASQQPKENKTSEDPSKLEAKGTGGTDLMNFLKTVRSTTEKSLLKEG

[19] = Fraction unbound in human plasma; type: ADME, cell-free
Summary of the method: (§5)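 Racemate incubated with plasma from preclinical species and humans. The unbound fraction of the (R)-enantiomer was determined.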

[20] = Fraction unbound in mouse plasma; type: ADME, cell-free; summary of the method: as §5
[21] = Intrinsic clearance in human microsomes; type: ADME, Microsome
[22] = Intrinsic clearance in mouse microsomes; type: ADME, Microsome
[23] = Apparent permeability across human Caco2 cells; type: ADME, cell-based; conditions: Caco-2
[24] = molecular target: T1, Cytochrome P450 1A2 (Homo sapiens, UniProt P05177); test: Inhibition of CYP1A2 (unknown origin); type: ADME
T1 sequence (P05177 whole entry): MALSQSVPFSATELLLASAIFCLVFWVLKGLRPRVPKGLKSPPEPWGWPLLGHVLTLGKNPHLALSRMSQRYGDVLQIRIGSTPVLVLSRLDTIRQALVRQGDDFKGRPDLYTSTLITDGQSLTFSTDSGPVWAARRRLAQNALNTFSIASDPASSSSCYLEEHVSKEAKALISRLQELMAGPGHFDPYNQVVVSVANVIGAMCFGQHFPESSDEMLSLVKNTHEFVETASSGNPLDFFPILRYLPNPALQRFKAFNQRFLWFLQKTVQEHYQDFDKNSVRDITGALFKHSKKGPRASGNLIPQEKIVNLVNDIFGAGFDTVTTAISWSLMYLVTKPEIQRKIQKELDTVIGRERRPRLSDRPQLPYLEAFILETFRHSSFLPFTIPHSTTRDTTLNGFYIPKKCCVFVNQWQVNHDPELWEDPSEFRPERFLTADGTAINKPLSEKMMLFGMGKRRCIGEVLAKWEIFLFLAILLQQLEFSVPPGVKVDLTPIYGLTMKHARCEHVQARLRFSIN

[25] = molecular target: Cytochrome P450 2C9 (Homo sapiens, UniProt P11712); test: Inhibition of CYP2C9 (unknown origin); type: ADME
Sequence of Cytochrome P450 2C9 (P11712 whole entry): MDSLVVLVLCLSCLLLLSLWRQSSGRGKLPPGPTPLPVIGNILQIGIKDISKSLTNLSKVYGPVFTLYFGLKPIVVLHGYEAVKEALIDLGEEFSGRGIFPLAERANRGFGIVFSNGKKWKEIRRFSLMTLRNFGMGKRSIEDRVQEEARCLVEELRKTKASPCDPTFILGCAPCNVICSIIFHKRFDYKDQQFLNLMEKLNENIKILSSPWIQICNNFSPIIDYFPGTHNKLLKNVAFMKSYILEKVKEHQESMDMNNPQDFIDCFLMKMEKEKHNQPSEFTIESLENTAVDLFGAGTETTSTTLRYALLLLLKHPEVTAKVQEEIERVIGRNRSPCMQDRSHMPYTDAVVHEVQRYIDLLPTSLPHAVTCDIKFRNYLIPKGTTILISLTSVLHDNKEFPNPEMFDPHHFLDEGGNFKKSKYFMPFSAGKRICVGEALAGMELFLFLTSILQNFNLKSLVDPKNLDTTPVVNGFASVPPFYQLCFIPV

[26] = molecular target: Cytochrome P450 2C19 (Homo sapiens, UniProt P33261); test: Inhibition of CYP2C19 (unknown origin); type: ADME
Sequence of Cytochrome P450 2C19 (P33261 whole entry): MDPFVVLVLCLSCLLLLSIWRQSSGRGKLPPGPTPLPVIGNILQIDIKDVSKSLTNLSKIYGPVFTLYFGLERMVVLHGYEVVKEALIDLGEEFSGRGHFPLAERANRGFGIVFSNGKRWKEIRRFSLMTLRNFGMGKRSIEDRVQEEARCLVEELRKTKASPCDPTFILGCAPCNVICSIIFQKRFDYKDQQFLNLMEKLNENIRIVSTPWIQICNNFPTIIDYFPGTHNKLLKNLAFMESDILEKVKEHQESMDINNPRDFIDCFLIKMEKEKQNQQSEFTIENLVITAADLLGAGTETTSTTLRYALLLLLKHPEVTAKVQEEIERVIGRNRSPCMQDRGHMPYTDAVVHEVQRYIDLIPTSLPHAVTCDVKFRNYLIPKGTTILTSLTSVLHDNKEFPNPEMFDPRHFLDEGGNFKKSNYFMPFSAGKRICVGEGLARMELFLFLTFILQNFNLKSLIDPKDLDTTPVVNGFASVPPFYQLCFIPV

[27] = molecular target: Cytochrome P450 2D6 (Homo sapiens, UniProt P10635); test: Inhibition of CYP2D6 (unknown origin); type: ADME
Sequence of Cytochrome P450 2D6 (P10635 whole entry): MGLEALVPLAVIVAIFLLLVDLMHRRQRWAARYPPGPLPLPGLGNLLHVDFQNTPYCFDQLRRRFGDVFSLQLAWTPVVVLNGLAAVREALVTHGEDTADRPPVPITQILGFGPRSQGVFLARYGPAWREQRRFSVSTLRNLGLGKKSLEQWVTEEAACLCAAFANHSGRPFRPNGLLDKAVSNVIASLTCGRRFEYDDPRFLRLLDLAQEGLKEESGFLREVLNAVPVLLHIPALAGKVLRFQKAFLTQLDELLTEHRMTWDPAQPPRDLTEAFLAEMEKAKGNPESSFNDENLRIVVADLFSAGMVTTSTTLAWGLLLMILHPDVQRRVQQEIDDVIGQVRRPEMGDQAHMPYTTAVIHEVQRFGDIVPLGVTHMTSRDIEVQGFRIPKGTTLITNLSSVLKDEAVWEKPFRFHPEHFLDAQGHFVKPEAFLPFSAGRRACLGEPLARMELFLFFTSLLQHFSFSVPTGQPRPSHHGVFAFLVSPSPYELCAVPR

[28] = molecular target: Cytochrome P450 3A4 (Homo sapiens, UniProt P08684); test: Inhibition of CYP3A4 (unknown origin); type: ADME
Sequence of Cytochrome P450 3A4 (P08684 whole entry): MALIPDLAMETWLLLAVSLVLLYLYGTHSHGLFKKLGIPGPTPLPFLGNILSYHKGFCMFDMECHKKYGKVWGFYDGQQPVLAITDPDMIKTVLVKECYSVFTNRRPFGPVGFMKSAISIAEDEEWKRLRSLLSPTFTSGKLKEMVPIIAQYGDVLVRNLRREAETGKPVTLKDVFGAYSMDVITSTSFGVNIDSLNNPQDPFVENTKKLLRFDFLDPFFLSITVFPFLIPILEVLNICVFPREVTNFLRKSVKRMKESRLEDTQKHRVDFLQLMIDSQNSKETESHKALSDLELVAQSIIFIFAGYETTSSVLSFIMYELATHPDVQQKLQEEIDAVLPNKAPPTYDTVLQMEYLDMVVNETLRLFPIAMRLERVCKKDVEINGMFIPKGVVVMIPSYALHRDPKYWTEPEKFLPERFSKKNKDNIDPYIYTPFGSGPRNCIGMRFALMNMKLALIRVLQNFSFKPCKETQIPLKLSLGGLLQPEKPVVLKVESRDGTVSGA

[29] = Clearance in mouse; type: ADME, organism-based; conditions: in vivo
[30] = Volume of distribution at steady state in mouse; type: ADME, organism-based; conditions: in vivo, read-out: Vdss
Summary of the method: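 Single 1 mg/kg IV dose of the racemate to male CD-1 mice (n=3). The plasma active enantiomer was quantified by chiral LC-MS/MS, and Vss was taken from the plasma concentration–time profile.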

[31] = Half life in mouse; type: ADME, organism-based; conditions: in vivo
[32] = Oral bioavailability in mouse at 5 mg/kg; type: ADME, organism-based; conditions: in vivo
[33] = Oral bioavailability in mouse at 30 mg/kg; type: ADME, organism-based; conditions: in vivo
[34] = Efflux ratio of apparent permeability across human Caco2 cells; type: ADME, cell-based; conditions: Caco-2
[35] = Drug level in phosphate buffer saline at pH 7.4 treated with (R)-3-(5-fluoro-1H-indol-3-yl)pyrrolidine-2,5-dione after 48 hrs; summary of the method: as §1
[36] = tested on: Plasma; test: Drug level in mouse plasma treated with (R)-3-(5-fluoro-1H-indol-3-yl)pyrrolidine-2,5-dione after 48 hrs; type: ADME, cell-free; summary of the method: as §1
[37] = tested on: Plasma; test: Drug level in dog plasma treated with (R)-3-(5-fluoro-1H-indol-3-yl)pyrrolidine-2,5-dione after 48 hrs; type: ADME, cell-free, Canis lupus familiaris; summary of the method: as §1
[38] = tested on: Plasma; test: Drug level in rat plasma treated with (R)-3-(5-fluoro-1H-indol-3-yl)pyrrolidine-2,5-dione after 48 hrs; type: ADME, cell-free; summary of the method: as §1
[39] = tested on: Plasma; test: Drug level in dog acidified plasma treated with (R)-3-(5-fluoro-1H-indol-3-yl)pyrrolidine-2,5-dione after 48 hrs; type: ADME, cell-free, Canis lupus familiaris; summary of the method: as §1
[40] = tested on: Cynomolgus monkey; test: Drug level in cynomolgus monkey treated with (R)-3-(5-fluoro-1H-indol-3-yl)pyrrolidine-2,5-dione at 10 mg/kg, po; type: ADME, organism-based, Macaca fascicularis; conditions: in vivo; summary of the method: as §4

Sequence of Indoleamine 2,3-dioxygenase 1 (Mus musculus, UniProt P28776) (P28776 whole entry): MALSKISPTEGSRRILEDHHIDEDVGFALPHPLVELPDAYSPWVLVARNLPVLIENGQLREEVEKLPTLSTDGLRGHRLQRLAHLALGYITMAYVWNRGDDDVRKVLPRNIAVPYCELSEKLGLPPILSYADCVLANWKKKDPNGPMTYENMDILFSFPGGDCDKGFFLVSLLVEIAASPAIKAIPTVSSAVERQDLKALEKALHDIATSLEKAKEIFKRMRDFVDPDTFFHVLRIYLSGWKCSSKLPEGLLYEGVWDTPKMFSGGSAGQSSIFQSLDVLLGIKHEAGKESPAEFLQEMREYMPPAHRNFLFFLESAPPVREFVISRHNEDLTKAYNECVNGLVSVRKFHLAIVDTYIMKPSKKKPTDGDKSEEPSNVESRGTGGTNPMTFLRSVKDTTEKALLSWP

Compound: O=C1C[C@H](c2c[nH]c3ccc(F)cc23)C(=O)N1
IC50 [1]: 7.3 µM
IC50 [2]: 0.2 µM
remaining at 48 h [3]: 89%
remaining at 48 h [4]: 35%
remaining at 48 h [5]: 30%
remaining at 48 h [6]: 27%
remaining at 48 h [7]: 93.5%
fraction unbound at 48 h [8]: 0.449
AUC(0-inf) [9]: 2270 ng·h/mL
AUC(0-inf) [10]: 696 ng·h/mL
AUC(0-inf) [11]: 6810 ng·h/mL
AUC [12]: 153 ng·h/mL
AUC [13]: 124 ng·h/mL
AUC [14]: 3516 ng·h/mL
Drug metabolism [15]: Metabolite_Detected
metabolised [16]: 39%
metabolised [17]: 61%

Compound: O=C1CC(c2c[nH]c3ccc(C(F)(F)F)cc23)C(=O)N1 (centres undefined)
IC50 [18]: 9.7 µM

Compound: O=C1C[C@@H](c2c[nH]c3ccccc23)C(=O)N1
IC50 [18]: 83 µM

Compound: N#Cc1ccc2[nH]cc(C3CC(=O)NC3=O)c2c1 (centres undefined)
IC50 [18]: 1.2 µM

Compound: O=C1C[C@@H](c2c[nH]c3ccc(F)cc23)C(=O)N1
Drug metabolism [35]: Metabolite detected
Drug metabolism [36]: Metabolite_Detected
Drug metabolism [37]: Metabolite_Detected
Drug metabolism [38]: Metabolite_Detected
Drug metabolism [39]: Metabolite_Detected
fraction unbound at 48 h [8]: 0.286
Drug metabolism [40]: Metabolite_Detected

Compound: COc1ccc2c(C3CC(=O)NC3=O)c[nH]c2c1 (centres undefined)
IC50 [18]: > 50 µM

Further lines, results first:

IC50 [18]: 0.83 µM
Compound: O=C1CC(c2c[nH]c3ccc(Cl)cc23)C(=O)N1 (centres undefined)

IC50 [18]: 0.58 µM
Compound: O=C1C[C@H](c2c[nH]c3cc(Cl)c(F)cc23)C(=O)N1

IC50 [18]: > 50 µM
Compound: O=C1C[C@@H](c2c[nH]c3cc(Cl)c(F)cc23)C(=O)N1

IC50 [18]: > 50 µM
Compound: O=C1CC(c2cccc3cc(Cl)ccc23)C(=O)N1 (centres undefined)

fraction unbound [19]: 0.43
fraction unbound [20]: 0.55
clearance [21]: < 10 µL/min/mg
clearance [22]: < 10 µL/min/mg
Papp [23]: 28 ×10⁻⁶ cm/s
IC50 [24]: > 10 µM
IC50 [25]: > 10 µM
IC50 [26]: > 10 µM
IC50 [27]: > 10 µM
IC50 [28]: > 10 µM
clearance [29]: 15.6 mL/min/kg
Vd [30]: 1.2 L/kg
half-life [31]: 58.2 min
bioavailability [32]: 63%
bioavailability [33]: 65%
efflux ratio [34]: 0.77
Compound: O=C1C[C@H](c2c[nH]c3ccccc23)C(=O)N1

IC50 [18]: > 50 µM
Compound: O=C1CC(c2cccc3ccc(Cl)cc23)C(=O)N1 (centres undefined)
